# Measured values as given in article PMC6863157 (Investigational new drugs, 2016).
# Tests used:
# advanced solid tumors = assay: Tumor response by RECIST; assay type: in vivo, human; conditions: for partial responses (PRs): melanoma patients
# Procedure, shortened: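 Oral test compound was given once daily at 60 mg (21/7) or 100 mg (14/14) in 28-day cycles. Patients with measurable lesions had CT at screening and about every 8 weeks, assessed by RECIST. CR/PR was confirmed 4 weeks after first documentation. Archival tissue was typed for BRAF V600, NRAS Q61 and KRAS G12/13 mutations. Responses were summarized as frequency counts and percentages.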
# [1] = system: RAS- or RAF-mutant FDG-PET-avid tumors; assay: FDG-PET pharmacodynamic; assay type: in vivo, human; conditions: Cycle 1 Day 10–14 (on drug); 60-mg (21/7) MTD; 8 of 17
# [2] = system: phosphorylation of ERK1/2 in cell lines harboring KRAS or BRAF mutations; conditions: cited from earlier work
# Plasma pharmacokinetics = assay type: in vivo, human; conditions: for half-life: human, plasma; for CL/F apparent plasma clearance: steady state, geometric mean (%CV)
# Procedure, shortened: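 Advanced solid tumor patients took oral test compound capsules once daily on 21-day on/7-day off or 14-day on/14-day off schedules in 28-day cycles. Serial plasma was sampled after the first dose (Day 1) and last dose (Day 21 or 14) of Cycle 1, plus pre-dose on Day 1 of later cycles. Analysis was by validated LC-MS/MS with noncompartmental analysis. Racc = Day 21 AUC0–24/Day 1 AUC0–24.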
# [3] = system: patients with advanced solid tumors; conditions: in vivo
# [4] = system: patients with advanced solid tumors; assay: Phase Ia dose escalation/expansion: safety, DLT, MTD, adverse events; conditions: oral once daily
smiles,measurement,setting,value
O=C(c1ccc(F)c(F)c1Nc1ccc(I)cc1F)N1CC(O)([C@@H]2CCCCN2)C1 [cobimetinib],RECIST responses,advanced solid tumors; 28 patients with KRAS-mutant colorectal cancer,no responses
same,patients with prolonged stable disease (SD) of five months or greater,advanced solid tumors; all tumor types,five
same,partial responses (PRs),advanced solid tumors; 60 mg on the 21/7 dosing schedule,three
same,partial responses (PRs),advanced solid tumors; 100 mg 14/14 dosing schedule,three
same,duration of stable disease,advanced solid tumors; patient with adenoid cystic carcinoma,7 months
same,duration of stable disease,advanced solid tumors; patient with carcinoid,≥ 47 months
same,duration of stable disease,advanced solid tumors; patient with esophageal tumor,6 months
same,duration of stable disease,advanced solid tumors; patient with non-small cell lung cancer,13 months
same,median time on cobimetinib of responders,"advanced solid tumors; seven responders, range 42–721+ days",280 days
same,FDG-PET metabolic response rate,[1],47%
same,effect on ERK1/2 phosphorylation,[2],inhibits the phosphorylation of ERK1/2
same,exposure vs dose,Plasma pharmacokinetics; from 0.05 mg/kg (approximately 3.5 mg for a 70-kg adult) to 100 mg,dose-proportional
same,half-life,"Plasma pharmacokinetics; oral, 100 mg, t1/2 elimination half-life, 100 mg (14/14), geometric mean (range), n 13",54 h
same,half-life,"Plasma pharmacokinetics; oral, mean terminal half-life, across all doses",49 h
same,half-life,"Plasma pharmacokinetics; oral, terminal half-life, range, across all doses",23 to 80 h
same,median tmax,"Plasma pharmacokinetics; oral, all cohorts",one to three
same,CL/F apparent plasma clearance,"Plasma pharmacokinetics; 60 mg (21/7), n 37",13.8 (61) L/h
same,CL/F apparent plasma clearance,"Plasma pharmacokinetics; 100 mg (14/14), n 18",14.8 (92) L/h
same,incidence of edema,[3]; human,34%
same,incidence of treatment-related rash,[3]; human,54%
same,median onset of rash,[3]; human,12 days
same,median rash duration,[3]; human,20 days
same,patients with Grade ≥ 2 central serous retinopathy (CSR),[3]; human,5%
same,"patients with at least one SAE, regardless of causality",[3]; human,42%
same,patients with at least one treatment-related AE,[3]; human,90%
same,patients with dose reductions due to treatment-related rash,[3]; human,4%
same,"patients with gastrointestinal disorder SAEs, regardless of causality",[3]; human,14%
same,patients with treatment-related AEs that led to dose reductions or interruption,[3]; human,25%
same,treatment-related AEs that were Grade 1–2,[3]; human,72%
same,treatment-related rash that was Grade 1 or 2,[3]; human,94%
same,patients who experienced DLTs,[3],four
same,retinal vein occlusion,[3],no reports
same,reversibility of visual adverse events,[3],reversible and resolved within one week
same,symptomatic decreases in LVEF,[3],No events
same,maximum tolerated dose (MTD),[4]; 14/14 dosing schedule,100 mg
same,maximum tolerated dose (MTD),[4]; 21/7 dosing schedule,60 mg
